Series [1] is described as follows: Toxicity in human RBC assessed as minimum lytic concentration. The conditions noted are these: erythrocyte. The class given is cell-based.
Series [2] can be described thus: Toxicity in human RBC assessed as hemolysis. The series is classed as cell-based, Erythrocyte. The note with it: red blood cells (RBC). An outline of the steps:
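Red blood cell lysis assay; cytotoxicity reported as IC50 in µM.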

Series [3] concerns RAW264.7. Put plainly: Induction of [3H]cholesterol efflux in mouse RAW264.7 cells at 100 uM after 24 hrs by scintillation counting. The class given is functional, cell-based.
Series [4] relates to RAW264.7. As to the kind of experiment: Cytotoxicity against mouse RAW264.7 cells after 24 hrs by MTT assay. The class given is cell-based. The note with it: RAW264.7, 24 h. An outline of the steps:
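RAW macrophage cytotoxicity examined at peptide concentrations up to 160 µM.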
Background: Formazan colour is commonly taken as a measure of viable cells.

Series [5] deals with RAW264.7. Put plainly: Induction of [3H]cholesterol efflux in mouse RAW264.7 cells after 24 hrs by scintillation counting. The series is classed as functional, cell-based. The note with it: Mus musculus, RAW264.7; read-out: EC50. An outline of the steps:
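Cholesterol efflux from RAW macrophages; EC50 reported in µM as the mean of three experiments.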

Series [6] has as its system Plasma. As to the kind of experiment: Incorporation into HDL fraction in wild type mouse plasma at 0.25 mg/ml after 2 hrs by size exclusion chromatography analysis. For orientation: In gel filtration, larger molecules generally elute earlier.
Series [7] relates to Plasma. As to the kind of experiment: Increase in pre-beta-HDL level in human plasma after 1 hr by ELISA. The class given is functional, cell-free. The method, boiled down: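 Peptides were titrated into human plasma, with concentrations expressed in µg/ml, and pre-β-HDL was read out by ELISA using a pre-β antibody.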
Background: ELISA stands for enzyme-linked immunosorbent assay.

Series [8] deals with RAW264.7. As to the kind of experiment: Induction of [3H]cholesterol efflux in mouse RAW264.7 cells at 30 uM after 24 hrs by scintillation counting. The series is classed as functional, cell-based.

Values after ≈ are worked out from the molar mass of the structure shown. Non-standard residues stand in square brackets, D forms with d. Residues, ends and D or L forms follow the SMILES beside them. Aib = CC(C)(N)C(=O)O Bounds are passed on as bounds.

Take `O=C(N[C@H](CO)[C@H](O)c1ccc([N+](=O)[O-])cc1)C(Cl)Cl` [CHLORAMPHENICOL]: the MLC in series [1] was above 64 µg/mL.
Take `CC(C)C[C@H](NC(=O)[C@H](C)NC(=O)[C@H](CCC(=O)O)NC(=O)[C@H](CC(C)C)NC(=O)C(C)(C)NC(=O)[C@H](CCC(=O)O)NC(=O)[C@H](CC(N)=O)NC(=O)[C@H](CC(C)C)NC(=O)[C@H](CCCCN)NC(=O)[C@H](CCC(=O)O)NC(=O)[C@H](CCCNC(=N)N)NC(=O)[C@H](Cc1ccccc1)NC(=O)[C@H](CCC(=O)O)NC(=O)[C@H](CC(=O)O)NC(=O)[C@H](CC(C)C)NC(=O)[C@@H](NC(=O)[C@@H]1CCCN1)C(C)C)C(=O)N[C@@H](CCCCN)C(=O)N[C@@H](CCC(N)=O)C(=O)N[C@@H](CCCCN)C(=O)N[C@@H](CC(C)C)C(=O)N[C@@H](CCCCN)C(=O)O` (H-PVLDEFREKLNE[Aib]LEALKQKLK-OH): the IC50 (in series [2]; with RAW264.7 [4]) was above 160 µM each time. In the series with RAW264.7 [3], this molecule came in with a cholesterol efflux of 6%.
With `C=CCCCCC[C@H](NC(=O)[C@H](CCC(=O)O)NC(=O)[C@H](CC(N)=O)NC(=O)[C@H](CC(C)C)NC(=O)[C@H](CCCCN)NC(=O)[C@H](CCC(=O)O)NC(=O)[C@H](CCCNC(=N)N)NC(=O)[C@@H](CCCCC=C)NC(=O)[C@H](CCC(=O)O)NC(=O)[C@H](CC(=O)O)NC(=O)[C@H](CC(C)C)NC(=O)[C@@H](NC(=O)[C@@H]1CCCN1)C(C)C)C(=O)N[C@@H](CC(C)C)C(=O)N[C@@H](CCC(=O)O)C(=O)N[C@@H](C)C(=O)N[C@@H](CC(C)C)C(=O)N[C@@H](CCCCN)C(=O)N[C@@H](CCC(N)=O)C(=O)N[C@@H](CCCCN)C(=O)N[C@@H](CC(C)C)C(=O)N[C@@H](CCCCN)C(=O)O`, the IC50 (usually the concentration needed to halve the response being measured) in series [2] is above 160 µM; in the series on RAW264.7 [4] it was above 160 µM; with Plasma [6], “Active”; with Plasma [7], “Active”. Further, in the series on RAW264.7 [5], the EC50 – broadly, the concentration giving half of the maximal effect – turned out to be 0.8 µM.
`C=CCCC[C@@H](NC(=O)[C@H](C)NC(=O)[C@H](CCC(=O)O)NC(=O)[C@H](CC(C)C)NC(=O)[C@@H](CCCC=C)NC(=O)[C@H](CCC(=O)O)NC(=O)[C@H](CC(N)=O)NC(=O)[C@H](CC(C)C)NC(=O)[C@H](CCCCN)NC(=O)[C@H](CCC(=O)O)NC(=O)[C@H](CCCNC(=N)N)NC(=O)[C@H](Cc1ccccc1)NC(=O)[C@H](CCC(=O)O)NC(=O)[C@H](CC(=O)O)NC(=O)[C@H](CC(C)C)NC(=O)[C@@H](NC(=O)[C@@H]1CCCN1)C(C)C)C(=O)N[C@@H](CCCCN)C(=O)N[C@@H](CCC(N)=O)C(=O)N[C@@H](CCCCN)C(=O)N[C@@H](CC(C)C)C(=O)N[C@@H](CCCCN)C(=O)O`: the IC50 (in series [2]; in the series on RAW264.7 [4]) was above 160 µM throughout. In the series with RAW264.7 [8], this molecule yielded a cholesterol efflux of 3%.
`C[C@@H]1[C@H](O)[C@@H](C)/C=C/C=C/C=C/C=C/C=C/C=C/C=C/[C@H](O[C@@H]2O[C@H](C)[C@@H](O)[C@H](N)[C@@H]2O)C[C@@H]2O[C@](O)(C[C@@H](O)C[C@@H](O)[C@H](O)CC[C@@H](O)C[C@@H](O)CC(=O)O[C@H]1C)C[C@H](O)[C@H]2C(=O)O` [AMPHOTERICIN B]: the MLC in series [1] was 2 µg/mL (≈ 2.16 µM).
Consider `CC(C)C[C@H](NC(=O)[C@H](CCCCN)NC(=O)[C@H](CCC(N)=O)NC(=O)[C@H](CCCCN)NC(=O)[C@H]1CCC/C=C\CCC[C@@H](NC(=O)[C@H](CCC(=O)O)NC(=O)[C@H](CC(N)=O)NC(=O)[C@H](CC(C)C)NC(=O)[C@H](CCCCN)NC(=O)[C@H](CCC(=O)O)NC(=O)[C@H](CCCNC(=N)N)NC(=O)[C@H](Cc2ccccc2)NC(=O)[C@H](CCC(=O)O)NC(=O)[C@H](CC(=O)O)NC(=O)[C@H](CC(C)C)NC(=O)[C@@H](NC(=O)[C@@H]2CCCN2)C(C)C)C(=O)N[C@@H](CC(C)C)C(=O)N[C@@H](CCC(=O)O)C(=O)N[C@@H](C)C(=O)N1)C(=O)N[C@@H](CCCCN)C(=O)O`, for which the IC50 (in series [2]; with RAW264.7 [4]) was above 160 µM throughout. Besides, in the series with RAW264.7 [8], the cholesterol efflux was 2%.

Values taken from ChEMBL document CHEMBL1153146, “Novel potent apoA-I peptide mimetics that stimulate cholesterol efflux and pre-beta particle formation in vitro” (Bioorg Med Chem Lett, 2010).
